# Laboratory results published in ChEMBL document CHEMBL4118192, “BET bromodomain ligands: Probing the WPF shelf to improve BRD4 bromodomain affinity and metabolic stability” (Bioorg Med Chem, 2018).
# pIC50, pKd: −log10 of the molar value.
# Assays:
# [1] = target: T1, Bromodomain-containing protein 4 (Homo sapiens, UniProt O60885); assay: Inhibition of recombinant His6-tagged human BRD4 bromodomain 1 expressed in Escherichia coli BL21(DE3)-R3-pRARE2 cells preincubated for 30 mins followed by H4KAc4 peptide substrate addition measured after 30 mins by AlphaScreen assay; settings: for pIC50: read-out: IC50; for IC50: read-out: pIC50 (converted)
# [2] = Apparent half life in human liver microsomes at 3 uM; type: ADME, microsome; settings: read-out: t1/2(app)
# [3] = Intrinsic clearance in human liver microsomes at 3 uM; type: ADME, microsome; settings: read-out: CLH
# A498 = assay: Growth inhibition of human A498 cells after 48 hrs by SRB assay; type: functional; settings: A498, 48 h
# Outline: (§1)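 In-house assay. Cells were seeded into 96-well plates at a density for exponential growth and treated with a concentration range for 48 h. They were then fixed in 10% (w/v) TCA and stained with sulforhodamine B. The 50% growth-inhibitory concentration relative to control cells was calculated as the mean of three repeats ± standard deviation.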
# HT-29 = assay: Growth inhibition of human HT-29 cells after 48 hrs by SRB assay; type: functional; settings: HT-29, 48 h; outline: as §1
# MCF7 = assay: Growth inhibition of human MCF7 cells after 48 hrs by SRB assay; type: functional; settings: MCF7, 48 h; outline: as §1
# [4] = target: T1, Bromodomain-containing protein 4; assay: Binding affinity to His6-tagged human BRD4 bromodomain 1 expressed in Escherichia coli BL21(DE3)-R3-pRARE2 cells by isothermal titration calorimetric method
# [5] = target: ATPase family AAA domain-containing protein 2B (Homo sapiens) (UniProt Q9ULI0); assay: Inhibition of human partial length ATAD2B (Q955 to R1082 residues) expressed in bacterial expression system assessed as residual activity at 1 uM by BROMOscan assay relative to control
# [6] = target: Bromodomain-containing protein 2 (Homo sapiens) (UniProt P25440); assay: Inhibition of human partial length BRD2 bromodomain 1 (K71 to N194 residues) expressed in bacterial expression system assessed as residual activity at 1 uM by BROMOscan assay relative to control
# [7] = target: Bromodomain-containing protein 3 (Homo sapiens) (UniProt Q15059); assay: Inhibition of human partial length BRD3 bromodomain 1 (P24 to E144 residues) expressed in bacterial expression system assessed as residual activity at 1 uM by BROMOscan assay relative to control
# [8] = target: T1, Bromodomain-containing protein 4; assay: Inhibition of human partial length BRD4 bromodomain 1 (N44 to E168 residues) expressed in bacterial expression system assessed as residual activity at 1 uM by BROMOscan assay relative to control
# [9] = target: T1, Bromodomain-containing protein 4; assay: Inhibition of human partial length BRD4 bromodomain 2 (K333 to E460 residues) expressed in bacterial expression system assessed as residual activity at 1 uM by BROMOscan assay relative to control
# [10] = target: Bromodomain-containing protein 9 (Homo sapiens) (UniProt Q9H8M2); assay: Inhibition of human partial length BRD9 (R130 to V259 residues) expressed in bacterial expression system assessed as residual activity at 1 uM by BROMOscan assay relative to control
# [11] = target: Bromodomain testis-specific protein (Homo sapiens) (UniProt Q58F21); assay: Inhibition of human partial length BRDT bromodomain 1 (N21 to E137 residues) expressed in bacterial expression system assessed as residual activity at 1 uM by BROMOscan assay relative to control
# Peregrin (Homo sapiens) = Peregrin (Homo sapiens) (UniProt P55201); assay: Inhibition of human partial length BRPF1 (E627 to G740 residues) expressed in bacterial expression system assessed as residual activity at 1 uM by BROMOscan assay relative to control
# [12] = target: CREB-binding protein (Homo sapiens) (UniProt Q92793); assay: Inhibition of human partial length CREBBP (R1081 to G1197 residues) expressed in bacterial expression system assessed as residual activity at 1 uM by BROMOscan assay relative to control
# [13] = target: Histone acetyltransferase KAT2B (Homo sapiens) (UniProt Q92831); assay: Inhibition of human partial length PCAF (G715 to D831 residues) expressed in bacterial expression system assessed as residual activity at 1 uM by BROMOscan assay relative to control
# [14] = target: SWI/SNF-related matrix-associated actin-dependent regulator of chromatin subfamily A member 4 (Homo sapiens) (UniProt P51532); assay: Inhibition of human partial length SMARCA4 (A1448 to S1575 residues) expressed in bacterial expression system assessed as residual activity at 1 uM by BROMOscan assay relative to control
# [15] = target: Bromodomain and WD repeat-containing protein 1 (Homo sapiens) (UniProt Q9NSI6); assay: Inhibition of human partial length WDR9 bromodomain 2 (A1310 to E1430 residues) expressed in bacterial expression system assessed as residual activity at 1 uM by BROMOscan assay relative to control
# Sequence of Bromodomain-containing protein 3 (Homo sapiens) (Q15059 2-726 limits assumed): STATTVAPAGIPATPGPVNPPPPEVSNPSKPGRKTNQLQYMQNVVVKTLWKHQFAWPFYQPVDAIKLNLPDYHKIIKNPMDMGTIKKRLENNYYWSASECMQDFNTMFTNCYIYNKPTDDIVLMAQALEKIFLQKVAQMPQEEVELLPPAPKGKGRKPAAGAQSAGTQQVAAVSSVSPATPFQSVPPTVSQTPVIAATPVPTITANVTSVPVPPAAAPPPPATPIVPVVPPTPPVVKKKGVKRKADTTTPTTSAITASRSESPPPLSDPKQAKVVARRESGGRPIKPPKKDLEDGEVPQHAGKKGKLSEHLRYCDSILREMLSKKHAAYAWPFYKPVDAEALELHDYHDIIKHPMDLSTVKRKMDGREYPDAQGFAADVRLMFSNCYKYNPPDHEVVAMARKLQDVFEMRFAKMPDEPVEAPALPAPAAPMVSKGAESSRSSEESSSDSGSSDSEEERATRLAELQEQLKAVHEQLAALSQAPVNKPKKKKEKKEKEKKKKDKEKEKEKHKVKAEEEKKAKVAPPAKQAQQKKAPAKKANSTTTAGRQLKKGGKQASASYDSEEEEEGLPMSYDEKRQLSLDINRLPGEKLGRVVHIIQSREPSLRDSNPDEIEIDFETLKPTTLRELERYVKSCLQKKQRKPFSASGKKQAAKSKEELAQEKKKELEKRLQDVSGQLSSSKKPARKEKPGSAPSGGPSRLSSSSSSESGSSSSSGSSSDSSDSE
# Sequence of ATPase family AAA domain-containing protein 2B (Homo sapiens) (Q9ULI0 whole entry, the tested form may be a part): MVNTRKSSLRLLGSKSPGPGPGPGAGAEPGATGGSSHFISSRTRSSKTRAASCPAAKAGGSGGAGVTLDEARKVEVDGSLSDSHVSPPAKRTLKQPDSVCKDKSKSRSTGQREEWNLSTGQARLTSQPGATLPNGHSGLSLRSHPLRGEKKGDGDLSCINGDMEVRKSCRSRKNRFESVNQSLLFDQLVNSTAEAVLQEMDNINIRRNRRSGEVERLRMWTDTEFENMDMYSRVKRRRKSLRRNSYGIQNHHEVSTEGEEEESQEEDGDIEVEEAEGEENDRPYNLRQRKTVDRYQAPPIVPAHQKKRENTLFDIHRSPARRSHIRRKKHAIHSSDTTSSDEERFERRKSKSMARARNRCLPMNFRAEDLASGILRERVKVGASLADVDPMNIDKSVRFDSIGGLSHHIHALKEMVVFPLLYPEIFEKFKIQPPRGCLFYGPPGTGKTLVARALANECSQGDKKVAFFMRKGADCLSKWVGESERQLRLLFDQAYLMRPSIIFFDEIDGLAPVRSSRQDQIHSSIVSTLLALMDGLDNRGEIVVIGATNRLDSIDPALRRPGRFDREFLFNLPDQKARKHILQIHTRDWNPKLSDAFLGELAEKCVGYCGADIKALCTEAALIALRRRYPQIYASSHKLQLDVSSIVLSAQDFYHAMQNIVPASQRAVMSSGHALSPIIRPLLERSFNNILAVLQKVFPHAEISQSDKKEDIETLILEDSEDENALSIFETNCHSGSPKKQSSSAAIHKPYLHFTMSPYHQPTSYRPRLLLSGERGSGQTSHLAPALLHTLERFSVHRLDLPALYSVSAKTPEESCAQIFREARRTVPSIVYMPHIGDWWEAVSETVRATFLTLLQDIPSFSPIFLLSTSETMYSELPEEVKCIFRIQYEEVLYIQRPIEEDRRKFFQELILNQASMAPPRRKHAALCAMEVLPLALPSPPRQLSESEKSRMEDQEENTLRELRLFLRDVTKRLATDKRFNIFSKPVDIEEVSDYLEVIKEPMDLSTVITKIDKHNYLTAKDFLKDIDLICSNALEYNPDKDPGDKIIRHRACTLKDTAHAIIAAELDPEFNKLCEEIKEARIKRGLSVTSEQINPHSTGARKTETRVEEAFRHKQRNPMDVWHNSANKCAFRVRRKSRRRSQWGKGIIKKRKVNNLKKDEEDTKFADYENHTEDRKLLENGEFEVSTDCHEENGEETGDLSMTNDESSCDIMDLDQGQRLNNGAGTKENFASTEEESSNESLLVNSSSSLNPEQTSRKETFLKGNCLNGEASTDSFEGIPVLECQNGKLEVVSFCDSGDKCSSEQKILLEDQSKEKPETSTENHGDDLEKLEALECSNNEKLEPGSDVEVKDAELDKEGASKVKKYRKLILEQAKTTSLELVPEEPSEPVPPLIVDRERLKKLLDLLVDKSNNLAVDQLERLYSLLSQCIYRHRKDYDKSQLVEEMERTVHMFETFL
# Sequence of Bromodomain-containing protein 2 (Homo sapiens) (P25440 whole entry, looked up, the tested form may be a part): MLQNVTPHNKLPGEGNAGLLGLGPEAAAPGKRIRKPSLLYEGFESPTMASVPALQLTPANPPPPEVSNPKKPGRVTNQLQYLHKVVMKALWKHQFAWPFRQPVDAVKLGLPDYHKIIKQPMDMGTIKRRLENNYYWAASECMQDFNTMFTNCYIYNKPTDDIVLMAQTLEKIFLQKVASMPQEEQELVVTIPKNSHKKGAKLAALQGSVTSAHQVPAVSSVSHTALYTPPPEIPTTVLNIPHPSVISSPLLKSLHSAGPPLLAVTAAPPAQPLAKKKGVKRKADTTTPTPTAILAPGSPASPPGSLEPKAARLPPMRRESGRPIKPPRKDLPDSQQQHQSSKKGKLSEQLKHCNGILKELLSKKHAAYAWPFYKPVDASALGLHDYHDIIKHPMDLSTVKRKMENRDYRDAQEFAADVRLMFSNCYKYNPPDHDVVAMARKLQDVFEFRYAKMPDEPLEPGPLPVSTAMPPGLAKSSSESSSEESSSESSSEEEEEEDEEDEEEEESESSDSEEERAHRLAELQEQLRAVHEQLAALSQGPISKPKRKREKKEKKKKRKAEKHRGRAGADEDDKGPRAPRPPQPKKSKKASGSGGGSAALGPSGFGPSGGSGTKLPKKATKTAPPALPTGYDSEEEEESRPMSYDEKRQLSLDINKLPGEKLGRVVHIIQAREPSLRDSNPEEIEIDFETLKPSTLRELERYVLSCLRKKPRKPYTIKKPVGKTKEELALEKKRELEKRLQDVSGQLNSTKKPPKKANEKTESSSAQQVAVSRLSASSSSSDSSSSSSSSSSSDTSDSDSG
# Sequence of Bromodomain-containing protein 9 (Homo sapiens) (Q9H8M2 whole entry, the tested form may be a part): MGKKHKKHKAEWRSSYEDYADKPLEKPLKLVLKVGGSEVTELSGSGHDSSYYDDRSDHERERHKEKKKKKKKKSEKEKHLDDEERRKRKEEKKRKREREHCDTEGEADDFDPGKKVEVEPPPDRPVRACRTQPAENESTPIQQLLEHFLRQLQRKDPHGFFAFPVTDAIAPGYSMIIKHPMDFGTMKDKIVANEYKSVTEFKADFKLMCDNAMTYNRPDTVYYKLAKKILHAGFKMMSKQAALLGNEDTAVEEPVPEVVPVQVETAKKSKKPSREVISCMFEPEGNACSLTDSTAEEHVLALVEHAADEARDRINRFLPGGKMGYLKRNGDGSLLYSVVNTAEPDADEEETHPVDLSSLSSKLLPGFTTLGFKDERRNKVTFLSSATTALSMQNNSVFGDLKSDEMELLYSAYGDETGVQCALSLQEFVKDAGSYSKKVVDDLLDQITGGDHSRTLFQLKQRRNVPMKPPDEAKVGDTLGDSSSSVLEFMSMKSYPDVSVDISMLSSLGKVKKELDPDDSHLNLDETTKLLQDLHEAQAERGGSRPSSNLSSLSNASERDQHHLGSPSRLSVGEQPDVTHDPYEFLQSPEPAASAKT
# Sequence of Histone acetyltransferase KAT2B (Homo sapiens) (Q92831 whole entry, looked up, the tested form may be a part): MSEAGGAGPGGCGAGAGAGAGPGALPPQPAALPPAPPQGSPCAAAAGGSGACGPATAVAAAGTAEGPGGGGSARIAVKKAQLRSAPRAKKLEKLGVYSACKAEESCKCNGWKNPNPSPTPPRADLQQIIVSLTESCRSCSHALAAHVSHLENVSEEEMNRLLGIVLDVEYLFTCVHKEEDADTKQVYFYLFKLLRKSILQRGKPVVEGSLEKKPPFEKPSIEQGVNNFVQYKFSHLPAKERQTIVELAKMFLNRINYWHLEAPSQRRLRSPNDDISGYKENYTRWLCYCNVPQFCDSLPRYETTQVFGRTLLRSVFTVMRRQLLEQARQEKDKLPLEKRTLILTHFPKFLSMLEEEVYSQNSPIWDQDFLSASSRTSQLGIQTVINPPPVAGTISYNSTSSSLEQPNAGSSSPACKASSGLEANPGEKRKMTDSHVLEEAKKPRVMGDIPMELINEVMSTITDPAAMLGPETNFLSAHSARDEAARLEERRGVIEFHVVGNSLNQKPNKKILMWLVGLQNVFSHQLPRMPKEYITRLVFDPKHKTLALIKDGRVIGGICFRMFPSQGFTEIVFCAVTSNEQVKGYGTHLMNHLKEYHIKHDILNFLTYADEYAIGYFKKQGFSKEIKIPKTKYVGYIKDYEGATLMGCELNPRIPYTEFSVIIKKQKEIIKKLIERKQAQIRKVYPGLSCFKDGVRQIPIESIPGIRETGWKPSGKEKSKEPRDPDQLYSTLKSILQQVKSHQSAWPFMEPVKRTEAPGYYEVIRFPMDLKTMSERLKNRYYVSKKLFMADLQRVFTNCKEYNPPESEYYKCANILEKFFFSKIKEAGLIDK
Compound,pIC50 [1],IC50 [1] [nM],further results
Cc1noc(C)c1-c1cc(O)cc(CN2CCCCC2)c1,5.37,4270,–
Cc1noc(C)c1-c1cc(O)cc(C(O)c2ccc(Cl)c(Cl)c2)c1 (stereo not given),6.02,955,–
Cc1noc(C)c1-c1cc(O)cc(CN2CCCC2)c1,5.49,3240,–
Cc1noc(C)c1-c1cc(O)cc(C(O)c2ccncc2)c1 (stereo not given),6.52,302,–
Cc1noc(C)c1-c1cc(O)cc(C(=O)N2CCOCC2)c1,5.42,3800,–
Cc1noc(C)c1-c1cc(O)cc(C(O)c2ccc(F)cc2)c1 (stereo not given),6.07,851,–
Cc1noc(C)c1-c1cc(O)cc(C(O)C2CC2)c1 (stereo not given),6.42,380,–
Cc1noc(C)c1-c1cc(O)cc(C(O)c2ccc(Cl)cn2)c1 (stereo not given),6.31,490,–
Cc1noc(C)c1-c1cc(O)cc(C(=O)N2CCNCC2)c1,6.14,724,–
Cc1noc(C)c1-c1cc(O)cc(CN2CCN(C)CC2)c1,5.91,1230,–
COc1ccc(C(O)c2cc(O)cc(-c3c(C)noc3C)c2)cc1 (stereo not given),6.23,589,–
Cc1noc(C)c1-c1cc(O)cc(C(O)c2cccnc2)c1 (stereo not given),6.78,166,half-life at 3 µM [2]: 388 min; microsomal CLint at 3 µM [3]: 3.57 µL/min/mg; GI50 (A498): 4880 nM; GI50 (HT-29): 4400 nM; GI50 (MCF7): 1400 nM; pKd [4]: 6.61; Activity [5]: 98%; Activity [6]: 1.8%; Activity [7]: 1.5%; Activity [8]: 4.6%; Activity [9]: 1.1%; Activity [10]: 100%; Activity [11]: 11%; Activity (Peregrin (Homo sapiens)): 100%; Activity [12]: 29%; Activity [13]: 100%; Activity [14]: 100%; Activity [15]: 100%
Cc1noc(C)c1-c1cc(O)cc(C(O)c2ccc(Cl)cc2)c1 (stereo not given),6.20,631,–
COc1ccc2c(c1)[C@]13CCCC[C@@H]1[C@H](C2)N(C)CC3 [DEXTROMETHORPHAN],–,–,half-life at 3 µM [2]: 54.5 min; microsomal CLint at 3 µM [3]: 25.4 µL/min/mg
Cc1noc(C)c1-c1cc(O)cc(C(O)C2CCCCC2)c1 (stereo not given),6.78,166,–
Cc1noc(C)c1-c1cc(O)cc(CNCc2ccccc2)c1,5.65,2240,–
COc1cccc(C(O)c2cc(O)cc(-c3c(C)noc3C)c2)c1 (stereo not given),6.32,479,–
COc1ccccc1C(O)c1cc(O)cc(-c2c(C)noc2C)c1 (stereo not given),6.57,269,–
Cc1noc(C)c1-c1cc(O)cc(C(O)c2ccccc2F)c1 (stereo not given),5.85,1410,–
Cc1noc(C)c1-c1cc(O)cc(CN2CCC(F)(F)CC2)c1,6.63,234,half-life at 3 µM [2]: 27 min; microsomal CLint at 3 µM [3]: 51.4 µL/min/mg
Cc1noc(C)c1-c1cc(O)cc(CN2CCOCC2)c1,6.02,955,–
Cc1ccc(C(O)c2cc(O)cc(-c3c(C)noc3C)c2)cc1 (stereo not given),6.53,295,–
Cc1noc(C)c1-c1cc(O)cc(Cc2ccccc2)c1,5.96,1100,–
Cc1noc(C)c1-c1cc(O)cc(C(O)c2ccccn2)c1 (stereo not given),5.33,4680,–
Cc1noc(C)c1-c1cc(O)cc(C(O)c2cccc(F)c2)c1 (stereo not given),6.10,794,–
